Experimental data from ChEMBL document CHEMBL4665734, “Optimization of globomycin analogs as novel gram-negative antibiotics” (Bioorg Med Chem Lett, 2020).
Converted amounts (≈) assume the structure as drawn. Starred links: 1 amine or outer side, 2 acyl side, 3 side chain; linkers in the order of their positions; H or OH if unused. Non-standard residues stand in square brackets, D forms with d. Residues, ends and D or L forms follow the SMILES beside them. Groups on a side chain read outwards from the residue. *: point of attachment. X6 = C[C@H](CO[C@H](CC1C[C@H]2CC[C@@H](C1)C2)[C@@H](C)C(=O)[*:2])N[*:1]; dAlaψ(CH2NBu)Nle = CCCC[C@@H](C(=O)[*:2])N(CCCC)C[C@@H](C)N[*:1]; X3 = C[C@H](CO[C@H](CC1CC2(CCC2)C1)[C@@H](C)C(=O)[*:2])N[*:1]; X10 = CCCCCC[C@@H](OC[C@@H](CC)N[*:1])[C@@H](C)C(=O)[*:2]; X1 = CCCCCC[C@@H](OC[C@@H](C)N[*:1])[C@@H](C)C(=O)[*:2]; X8 = CCCCCC[C@@H](O[C@@H](C)CN[*:1])[C@@H](C)C(=O)[*:2]; X7 = CCCCCC[C@@H](O[C@H](C)CN[*:1])[C@@H](C)C(=O)[*:2]; Gly(cHept) = N[C@H](C(=O)O)C1CCCCCC1; aThr = C[C@H](O)[C@H](N)C(=O)O; NMeL = CN[C@@H](CC(C)C)C(=O)O; Chg = N[C@H](C(=O)O)C1CCCCC1; NMeNva = CCC[C@H](NC)C(=O)O; X13 = N[C@H]1C[C@H](N*)C1; hSer = N[C@@H](CCO)C(=O)O; X14 = NCCN1CC[C@H](*)C1; Dap = NC[C@H](N)C(=O)O; Propyl(3-NH2) = NCCC*; CO = O=C([*:1])[*:2]; X12 = NCC(CN)*; X5 = NCCCNCCC*; X11 = NCCCC*

What was measured:
[1] = Stability of the compound in human plasma assessed as parent compound remaining after 24 hrs; type: ADME, cell-free; details: read-out: Stabilty
Outline: (§1)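 Test compound incubated for 24 hour in human, rat or mouse plasma. Stability is reported as the percentage of parent compound remaining.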

[2] = Stability of the compound in mouse plasma assessed as parent compound remaining after 24 hrs; type: ADME, cell-free; details: read-out: Stabilty; outline: as §1
Escherichia coli = experiment: Inhibition of LspA in Escherichia coli CFT073imp4213 harboring outer membrane-permeable mutant assessed as inhibition of bacterial growth
Outline: (§2)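 Read-out is the minimum inhibitory concentration, reported in µM.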

Escherichia coli CFT073 = experiment: Inhibition of LspA in wild type Escherichia coli CFT073 assessed as inhibition of bacterial growth; outline: as §2
[3] = Growth inhibition of Staphylococcus aureus USA300
[4] = Lipophilicity, logD of the compound at pH 7.4; details: buffer, pH 7.4, logD
[5] = Stability of the compound in rat plasma assessed as parent compound remaining after 24 hrs; type: ADME, cell-free; details: read-out: Stabilty; outline: as §1
[6] = Protein binding in rat plasma; type: ADME, cell-free; details: read-out: PPB (converted)
[7] = Protein binding in mouse plasma; type: ADME, cell-free; details: read-out: PPB (converted)
[8] = Clearance in rat liver microsomes; type: ADME, Microsome
Outline: (§3)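 Intrinsic clearance in rat or mouse liver microsomes, expressed in mL/min/kg.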

[9] = Clearance in mouse liver microsomes; type: ADME, Microsome; outline: as §3
[10] = Clearance in iv dosed rat; type: ADME, organism-based; details: in vivo
[11] = Half life in iv dosed rat; type: ADME, organism-based; details: in vivo
[12] = Clearance in iv dosed mouse; type: ADME, organism-based; details: in vivo
[13] = Half life in iv dosed mouse; type: ADME, organism-based; details: in vivo
Enterobacter cloacae = experiment: Inhibition of LspA in Enterobacter cloacae assessed as inhibition of bacterial growth
Klebsiella pneumoniae = experiment: Inhibition of LspA in Klebsiella pneumoniae assessed as inhibition of bacterial growth
Pseudomonas aeruginosa = experiment: Inhibition of LspA in Pseudomonas aeruginosa assessed as inhibition of bacterial growth
Acinetobacter baumannii = experiment: Inhibition of LspA in Acinetobacter baumannii assessed as inhibition of bacterial growth
Jurkat = experiment: Cytotoxicity against human Jurkat cells; type: cell-based
Outline: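 Jurkat cell growth assay. Result reported as antiproliferative EC50.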

## CCCCCC[C@H]1O[C@H](C)CNC(=O)[C@H]([C@H](C)O)NC(=O)[C@H](CN)NC(=O)[C@H](C2CCCCC2)NC(=O)[C@H](CC(C)C)N(C)C(=O)[C@@H]1C (cyclo([Chg][Dap][aThr][X7][NMeL]))
[1]
  remaining at 24 h: 100%
[2]
  remaining at 24 h: 92%
Escherichia coli
  MIC: 0.4 µM (≈ 0.272 µg/mL)
Escherichia coli CFT073
  MIC: 35 µM (≈ 23.8 µg/mL)
[3]
  MIC: 100 µM (≈ 68.1 µg/mL)

## CCCCCC[C@H]1O[C@@H](C)CNC(=O)[C@H]([C@H](C)O)NC(=O)[C@H](CN)NC(=O)[C@H](C2CCCCC2)NC(=O)[C@H](CC(C)C)N(C)C(=O)[C@@H]1C (cyclo([Chg][Dap][aThr][X8][NMeL]))
[1]
  remaining at 24 h: 91%
[2]
  remaining at 24 h: 101%
Escherichia coli
  MIC: 0.1 µM (≈ 0.0681 µg/mL)
Escherichia coli CFT073
  MIC: 12 µM (≈ 8.17 µg/mL)
[3]
  MIC: 100 µM (≈ 68.1 µg/mL)

## CCCCCC[C@H]1OC[C@@H](CC)NC(=O)[C@H]([C@H](C)O)NC(=O)[C@H](CN)NC(=O)[C@H](C2CCCCC2)NC(=O)[C@H](CC(C)C)N(C)C(=O)[C@@H]1C (cyclo([Chg][Dap][aThr][X10][NMeL]))
[1]
  remaining at 24 h: 101%
[2]
  remaining at 24 h: 87%
Escherichia coli
  MIC: 0.024 µM (≈ 0.0167 µg/mL)
Escherichia coli CFT073
  MIC: 2.2 µM (≈ 1.53 µg/mL)
[3]
  MIC: 50 µM (≈ 34.7 µg/mL)

## CCCC[C@H]1C(=O)N(C)[C@@H](CC(C)C)C(=O)N[C@@H](C2CCCCC2)C(=O)N[C@@H](CN)C(=O)N[C@@H]([C@H](C)O)C(=O)N[C@H](C)CN1CCCC (cyclo([Chg][Dap][aThr][dAlaψ(CH2NBu)Nle][NMeL]))
[4]
  logD: 3.4
[1]
  remaining at 24 h: 97%
[2]
  remaining at 24 h: 89%
[5]
  remaining at 24 h: 102%
[6]
  fraction unbound: 0.005
[7]
  fraction unbound: 0.004
[8]
  CLhep predicted: 27 mL/min/kg
[9]
  CLhep predicted: 77 mL/min/kg
[10]
  clearance: 53 mL/min/kg
[11]
  half-life: 2.6 h
Escherichia coli
  MIC: 0.017 µM (≈ 0.0116 µg/mL)
Escherichia coli CFT073
  MIC: 1.6 µM (≈ 1.09 µg/mL)
[3]
  MIC: 71 µM (≈ 48.3 µg/mL)

## CCC[C@H]1C(=O)N[C@@H](C2CCCCCC2)C(=O)N[C@@H](CN)C(=O)N[C@@H](COCCCNCCCN)C(=O)N[C@H](C)CO[C@H](CC2CC3(CCC3)C2)[C@@H](C)C(=O)N1C (cyclo([Dap]S(X5)[X3][NMeNva][Gly(cHept)]))
[4]
  logD: 0.7
[1]
  remaining at 24 h: 103%
[2]
  remaining at 24 h: 106%
[5]
  remaining at 24 h: 118%
[6]
  fraction unbound: 0.025
[7]
  fraction unbound: 0.001
[9]
  CLhep predicted: 53 mL/min/kg
[12]
  clearance: 12 mL/min/kg
[13]
  half-life: 4.6 h
Escherichia coli CFT073
  MIC: 1.6 µM (≈ 1.29 µg/mL)
[3]
  MIC: 18 µM (≈ 14.5 µg/mL)
Enterobacter cloacae
  MIC: 3.1 µM (≈ 2.5 µg/mL)
Klebsiella pneumoniae
  MIC: 3.1 µM (≈ 2.5 µg/mL)
Pseudomonas aeruginosa
  MIC: 50 µM (≈ 40.3 µg/mL)
Acinetobacter baumannii
  MIC: 50 µM (≈ 40.3 µg/mL)
Jurkat
  EC50: > 50 µM

## CCC[C@H]1C(=O)N[C@@H](C2CCCCCC2)C(=O)N[C@@H](CN)C(=O)N[C@@H](COCCCNCCCN)C(=O)N[C@H](C)CO[C@H](CC2C[C@H]3CC[C@@H](C2)C3)[C@@H](C)C(=O)N1C (stereo partly specified) (cyclo([Dap]S(X5)[X6][NMeNva][Gly(cHept)]))
[4]
  logD: 0.2
[6]
  fraction unbound: 0.026
[7]
  fraction unbound: 0.004
[12]
  clearance: 68 mL/min/kg
[13]
  half-life: 2.5 h
Escherichia coli CFT073
  MIC: 0.78 µM (≈ 0.639 µg/mL)
[3]
  MIC: 12 µM (≈ 9.83 µg/mL)
Enterobacter cloacae
  MIC: 1.6 µM (≈ 1.31 µg/mL)
Klebsiella pneumoniae
  MIC: 1.6 µM (≈ 1.31 µg/mL)
Pseudomonas aeruginosa
  MIC: 12 µM (≈ 9.83 µg/mL)
Acinetobacter baumannii
  MIC: 25 µM (≈ 20.5 µg/mL)
Jurkat
  EC50: > 100 µM

## CCCCCC[C@H]1OC[C@@H](C)NC(=O)[C@H](COCCCCN)NC(=O)[C@H](CN)NC(=O)[C@H](C2CCCCCC2)NC(=O)[C@H](CCC)N(C)C(=O)[C@@H]1C (cyclo([Dap]S(X11)[X1][NMeNva][Gly(cHept)]))
[4]
  logD: 1.8
Escherichia coli
  MIC: 0.14 µM (≈ 0.103 µg/mL)
Escherichia coli CFT073
  MIC: 6.3 µM (≈ 4.65 µg/mL)
[3]
  MIC: 71 µM (≈ 52.4 µg/mL)

## CCCCCC[C@H]1OC[C@@H](C)NC(=O)[C@H](COC(CN)CN)NC(=O)[C@H](CN)NC(=O)[C@H](C2CCCCCC2)NC(=O)[C@H](CCC)N(C)C(=O)[C@@H]1C (cyclo([Dap]S(X12)[X1][NMeNva][Gly(cHept)]))
[4]
  logD: 1.1
Escherichia coli
  MIC: 0.55 µM (≈ 0.406 µg/mL)
Escherichia coli CFT073
  MIC: 3.1 µM (≈ 2.29 µg/mL)
[3]
  MIC: 50 µM (≈ 37 µg/mL)

## CCCCCC[C@H]1OC[C@@H](C)NC(=O)[C@H](CO[C@H]2CCN(CCN)C2)NC(=O)[C@H](CN)NC(=O)[C@H](C2CCCCCC2)NC(=O)[C@H](CCC)N(C)C(=O)[C@@H]1C (cyclo([Dap]S(X14)[X1][NMeNva][Gly(cHept)]))
[4]
  logD: 1.6
Escherichia coli
  MIC: 0.2 µM (≈ 0.156 µg/mL)
Escherichia coli CFT073
  MIC: 6.3 µM (≈ 4.91 µg/mL)
[3]
  MIC: 100 µM (≈ 77.9 µg/mL)

## CCCCCC[C@H]1OC[C@@H](C)NC(=O)[C@H](CNC(=O)N[C@H]2C[C@H](N)C2)NC(=O)[C@H](CN)NC(=O)[C@H](C2CCCCCC2)NC(=O)[C@H](CCC)N(C)C(=O)[C@@H]1C (cyclo([Dap][Dap]([CO-X13])[X1][NMeNva][Gly(cHept)]))
[4]
  logD: 1.5
Escherichia coli
  MIC: 0.39 µM (≈ 0.303 µg/mL)
Escherichia coli CFT073
  MIC: 12 µM (≈ 9.34 µg/mL)
[3]
  MIC: 71 µM (≈ 55.2 µg/mL)

## CCCCCC[C@H]1OC[C@@H](C)NC(=O)[C@H](CCOCCCN)NC(=O)[C@H](CN)NC(=O)[C@H](C2CCCCCC2)NC(=O)[C@H](CCC)N(C)C(=O)[C@@H]1C (cyclo([Dap][hSer](Propyl(3-NH2))[X1][NMeNva][Gly(cHept)]))
[4]
  logD: 1.7
Escherichia coli
  MIC: 0.2 µM (≈ 0.148 µg/mL)
Escherichia coli CFT073
  MIC: 8.8 µM (≈ 6.49 µg/mL)
[3]
  MIC: 100 µM (≈ 73.8 µg/mL)
